Test results as given in publication PMC11215724 (Journal of Medicinal Chemistry, 2024).

Columns and labels:
A375 = assay: Cell viability assay, A375 melanoma cell line; assay type: cell-based; conditions: A375 cells
WM3248 = assay: Cell viability assay, WM3248 melanoma cell line; assay type: cell-based; conditions: WM3248 cells
SKMel3 = assay: Cell viability assay, SKMel3 melanoma cell line; assay type: cell-based; conditions: read-out: IC50 SKMel3; SKMel3 cells
[1] = tested on: SKM28, SKMel3, WM3248, A375, SW480; assay: Cell viability assay, all five cancer cell lines together; assay type: cell-based
[2] = starting compounds; cited from earlier work
Stability in DMSO = assay type: physicochemical
Mouse pharmacokinetics = assay type: in vivo; conditions: single I.V. 3 mg/kg or P.O. 10 mg/kg
In short: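 Single dose to mice, either intravenous at 3 mg/kg or oral at 10 mg/kg. Three animals per time point. Plasma concentration–time profiles were used for observed and calculated PK parameters. Animals were watched for treatment-related toxicological signs throughout.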

Aggregation by NMR = assay type: physicochemical; conditions: Tris buffer
In short: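 Compound aggregation checked by WaterLOGSY in the NMR binding-assay buffer at three theoretical concentrations, with 200 μM 4-trifluoromethyl benzoic acid as internal reference. Solubility was checked in PBS and Tris buffer by ¹H 1D spectra. Data were processed with 2 Hz exponential line broadening before Fourier transformation.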

4-(1-Methyl-1H-imidazol-5-yl)-6-(piperidin-4-yl)-N-(3-(trifluoromethyl)phenyl)-1,3,5-triazin-2-amine [Compound 8]
effect on A375 (in words) (A375): annihilating the effect on A375
IC50 (A375; read-out: IC50 A375): > 100 µM
decrease of activity on WM3248 compared to 1 (WM3248): ~10 fold

4-(Piperidin-4-yl)-6-(pyrrolidin-2-yl)-N-(3-(trifluoromethyl)phenyl)-1,3,5-triazin-2-amine [Compound 10]
IC50 (SKMel3): > 100 µM
antiproliferative activity in the cancer cell lines (in words) [1]: complete loss of activity

CN(C)c1cccc(Nc2cc(-c3ccccc3)nc(C3CCNCC3)n2)c1 [ARN22089]
aggregation by NMR at 100 μM [2]: showed aggregation

FC(F)(F)c1cccc(Nc2cc(-c3ccccc3)nc(C3CCNCC3)n2)c1 [ARN25062]
aggregation by NMR at 100 μM [2]: showed aggregation

FC(F)(F)c1cccc(Nc2nc(C3=CCNCC3)nc(-c3ccsc3)n2)c1 [Compound 11, 4-(1,2,3,6-Tetrahydropyridin-4-yl)-6-(thiophen-3-yl)-N-(3-(trifluoromethyl)phenyl)-1,3,5-triazin-2-amine]
stability in DMSO (Stability in DMSO): slight instability in DMSO

COc1ccc(Nc2nc(-c3ccccc3)cc(C3CCNCC3)n2)cc1OC [Compound 15, N-(3,4-Dimethoxyphenyl)-4-phenyl-6-(piperidin-4-yl)pyrimidin-2-amine]
tolerability during the PK studies (Mouse pharmacokinetics): well tolerated by all animals

FC(F)(F)c1cc(Nc2nc(-c3ccccc3)cc(C3CCNCC3)n2)ccn1 [Compound 20, 4-Phenyl-6-(piperidin-4-yl)-N-(2-(trifluoromethyl)pyridin-4-yl)pyrimidin-2-amine]
tolerability during the PK studies (Mouse pharmacokinetics): well tolerated by all animals

Cn1ccc2ccc(Nc3cc(-c4ccccc4)nc(C4CCNCC4)n3)cc21 [Compound 25, 1-Methyl-N-(6-phenyl-2-(piperidin-4-yl)pyrimidin-4-yl)-1H-indol-6-amine]
aggregation by NMR (50 μM) (Aggregation by NMR): showed aggregation
